Screening data (PubChem BioAssay)
Only some compounds are listed: those with a hit (about 2.2% of all), similar ones and a draw of the others.
ASAP1 inh – inhibitors of human ASAP1 ArfGAP activity, primary screen, biochemical, fluorescence polarization. ASAP1-stimulated ARF1 GTP hydrolysis, GDP FP detection. inhibition, % at 16.5 µM. 0.19% of 360,000 active. Arf-GAP with SH3 domain, ANK repeat and PH domain-containing protein 1 (Homo sapiens), …. AID 624377, 2012; in the data active = inhibition above about 25%;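 also: 0% = vehicle with enzyme and substrate and 100% = no enzyme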
Target sequence (Q9ULH1 325-724 limits assumed): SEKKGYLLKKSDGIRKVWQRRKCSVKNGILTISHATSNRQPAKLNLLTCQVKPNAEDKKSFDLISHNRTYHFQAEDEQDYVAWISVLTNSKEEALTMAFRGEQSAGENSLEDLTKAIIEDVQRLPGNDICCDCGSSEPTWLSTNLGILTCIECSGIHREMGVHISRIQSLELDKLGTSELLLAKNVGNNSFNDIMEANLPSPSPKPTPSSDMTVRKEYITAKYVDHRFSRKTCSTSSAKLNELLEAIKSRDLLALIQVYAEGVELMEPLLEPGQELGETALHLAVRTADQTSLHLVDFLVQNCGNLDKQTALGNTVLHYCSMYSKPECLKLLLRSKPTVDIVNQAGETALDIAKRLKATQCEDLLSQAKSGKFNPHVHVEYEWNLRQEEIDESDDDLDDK
V-ATPase pH – regulators of yeast V-ATPase proton pumping, primary screen, pHLuorin cytosolic pH fluorescence; response, % at 10 µM; S. cerevisiae; 0.37% of 350,000 active; in the data active = response mostly above about 7.3%, no sharp cut-off; inactive = mostly below about 5.4%; also: actives read high
Exocytosis inh – LAMP-1 surface exposure blockers, TALL-104 cells – cell-based, flow cytometry, MLPCN library, primary screen. 0.66% of 360,000 active. TALL-104 LAMP-1 surface exposure; cells stimulated with thapsigargin and PMA. AID 651702, 2012. inhibition, % at 10 µM;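 active = inhibition above about 55%, limit read from the data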
ARFGAP1 inhibitor – inhibitors of rat ARFGAP1 GAP activity, primary screen, biochemical, fluorescence polarization, GDP tracer. inhibition, % at 16.5 µM. AID 651572, 2012. ADP-ribosylation factor GTPase-activating protein 1 (Rattus norvegicus), Q62848. Arfgap1-stimulated ARF1 GTP hydrolysis, GDP FP detection. 0.26% of 360,000 active;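 active = inhibition above a per-plate limit, mean inhibition of low control wells plus 3 SD, cut at about 25% in these data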;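 also: 0% = DMSO wells with enzyme and 100% = wells lacking Arfgap1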
Target sequence (Q62848 1-136 limits assumed): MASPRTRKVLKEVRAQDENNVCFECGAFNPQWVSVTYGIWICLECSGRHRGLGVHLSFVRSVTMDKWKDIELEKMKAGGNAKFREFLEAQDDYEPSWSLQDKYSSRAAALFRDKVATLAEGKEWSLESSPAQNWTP
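Assay system: purified rat His6-Arfgap1 residues 1-136 (GAP domain); Reagent: human Δ17 ARF1 bound to GTP; Dosing: 16.5 µM single point, 1.26% DMSO; Times: GTP hydrolysis reaction 2 h at 25 °C; Signal: FP, GDP Alexa 633 tracer displaced from anti-GDP antibody, 620/688 nm; Measure: % inhibition from polarization.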
NRP1-CendR mod – modulators of CendR peptide binding to NRP-1, primary screen, biochemical, fluorescence polarization, uHTS. 0.85% of 360,000 active. Neuropilin-1 (Homo sapiens), O14786. FAM-RPARPAR peptide binding to NRP-1. inhibition, % at 25 µM;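 active = inhibition or corrected inhibition above about 18%, plus a signal ratio from 0.5 to 1.5, limit read from the data, passing the limit was not always enough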
* hit, by the source's call.

COc1ccc2c(c1)c(=O)oc1cc(OCC(=O)N3CCCC(C)C3)ccc12 (configuration not stated) was read as ASAP1 inh 41*, V-ATPase pH -3, Exocytosis inh -4, ARFGAP1 inhibitor 43* and NRP1-CendR mod 1.
For CCOC(=O)c1c(-c2cccc([N+](=O)[O-])c2)csc1NC(=O)CCCOc1ccccc1 the results were ASAP1 inh -16, V-ATPase pH -3, Exocytosis inh 1, ARFGAP1 inhibitor -1 and NRP1-CendR mod -8.
For CN(C(=O)COC(=O)c1ccc2c(c1)OCO2)C1CCS(=O)(=O)C1 (configuration not stated) the results were ASAP1 inh -8, V-ATPase pH 23*, Exocytosis inh -1, ARFGAP1 inhibitor -3 and NRP1-CendR mod 12.
For Cc1cc(F)ccc1S(=O)(=O)Nc1ccccc1C(=O)NCc1ccccn1 the results were ASAP1 inh 10, V-ATPase pH 0, Exocytosis inh 0, ARFGAP1 inhibitor 11 and NRP1-CendR mod 0.
CCOc1ccc(NC(=O)C2CCC(N3C(=O)C4CC=CCC4C3=O)CC2)cc1 (configuration not stated) was read as ASAP1 inh 11, V-ATPase pH 8, Exocytosis inh -6, ARFGAP1 inhibitor 4 and NRP1-CendR mod 29*.
COC(=O)c1cnn(-c2ccccc2)c1N was read as ASAP1 inh -5, V-ATPase pH 0, Exocytosis inh -3, ARFGAP1 inhibitor 2 and NRP1-CendR mod 0.
CCOC(=O)[C@]12CCC=C1N(Cc1ccc(Cl)cc1Cl)C(=O)[C@H](CC(=O)N1CCN(C(=O)c3ccco3)CC1)C2 was read as ASAP1 inh -11, Exocytosis inh -3, ARFGAP1 inhibitor -10 and NRP1-CendR mod 18.
Screening FC(F)(F)c1cccc(Oc2ccc3c(C(F)(F)F)cc(C(F)(F)F)nc3n2)c1 returned ASAP1 inh 0, V-ATPase pH 3, Exocytosis inh 0, ARFGAP1 inhibitor 0 and NRP1-CendR mod -2.
For O=C(OCc1cc2ccccc2[nH]c1=O)c1ccncc1 the results were ASAP1 inh 6, V-ATPase pH 1, Exocytosis inh 0, ARFGAP1 inhibitor -1 and NRP1-CendR mod 32*.
Cc1onc(-c2ccccc2)c1C(=O)NCC1CCN(C(=O)C(=O)c2cccs2)CC1 was read as ASAP1 inh -9 and ARFGAP1 inhibitor 4.
`CNc1ccccc1` gave ASAP1 inh 5, V-ATPase pH 2, Exocytosis inh -6, ARFGAP1 inhibitor -3 and NRP1-CendR mod -3.
CCOC(=O)C1CSCCS(=O)(=O)N1Cc1cc(F)ccc1Br (configuration not stated) was read as ASAP1 inh 0 and ARFGAP1 inhibitor 13.
`Cc1ccc(NC(=O)c2ncn(CCCNCCCc3ccccc3)n2)cc1C` gave ASAP1 inh -14, V-ATPase pH 4, Exocytosis inh 23, ARFGAP1 inhibitor 16 and NRP1-CendR mod 33*.
For O=C(O)C1=C[C@H](c2coc3ccccc3c2=O)C[C@H](OCCCCO)O1 the results were ASAP1 inh 3, V-ATPase pH 4, Exocytosis inh 69*, ARFGAP1 inhibitor -5 and NRP1-CendR mod -24.
COc1cccc2c1C(=O)C=C(C)C2=O was read as ASAP1 inh 10, V-ATPase pH -2, Exocytosis inh 64*, ARFGAP1 inhibitor 7 and NRP1-CendR mod -6.
For CSCC[C@H](NC(=O)[C@H](Cc1ccccc1)n1c(=O)[nH]c2ccccc2c1=O)C(=O)N1CCC(C(=O)O)CC1 the results were ASAP1 inh 5, V-ATPase pH 2, Exocytosis inh -4, ARFGAP1 inhibitor -2 and NRP1-CendR mod -2.
`CN(C)c1nc(=NCc2cccs2)ss1` gave ASAP1 inh -16, V-ATPase pH 0, Exocytosis inh 65*, ARFGAP1 inhibitor -3 and NRP1-CendR mod 11.
Screening COC(=O)[C@]12C[C@H](CC(=O)N3CCCCC3)C(=O)N(Cc3ccccc3)C1=C[C@H](C(C)C)O[C@@H]2C1CC1 returned ASAP1 inh 8 and ARFGAP1 inhibitor -9.
CCC1(c2ccccc2)SCC(c2ccccc2)=NC1=O (configuration not stated) was read as ASAP1 inh -11, V-ATPase pH -2, Exocytosis inh 11, ARFGAP1 inhibitor 9 and NRP1-CendR mod -2.
For CNC(=S)NC1CC2CCCC(C1)N2Cc1ccc(C)cc1 (configuration not stated) the results were ASAP1 inh 8, V-ATPase pH 1, Exocytosis inh -1, ARFGAP1 inhibitor 0 and NRP1-CendR mod 3.
`O=C(NCCC(=O)N1CCN(S(=O)(=O)c2ccc(Cl)cc2)CC1)Nc1ccccc1` gave ASAP1 inh -1, V-ATPase pH 0, Exocytosis inh 5, ARFGAP1 inhibitor 2 and NRP1-CendR mod -4.
Screening Cc1ccc(/C=N/Nc2nc3ccccc3[nH]2)s1 returned ASAP1 inh 7, V-ATPase pH -10, Exocytosis inh -2, ARFGAP1 inhibitor 7 and NRP1-CendR mod 29*.
Screening Cc1ccc(S(=O)(=O)/N=C2\C=C(Nc3cccc(C(=O)O)c3)C(=O)c3ccccc32)c(C)c1 returned ASAP1 inh 19, V-ATPase pH 1, Exocytosis inh 22, ARFGAP1 inhibitor 2 and NRP1-CendR mod 38*.
Cc1ccc(-c2nnn(CC(=O)N(c3cccc(F)c3)C(C(=O)NC(C)(C)C)c3ccco3)n2)o1 (configuration not stated) was read as ASAP1 inh -2, V-ATPase pH 0, Exocytosis inh -3, ARFGAP1 inhibitor 4 and NRP1-CendR mod 44*.
For CC(=O)Nc1ccc(S(=O)(=O)NC(C)C(=O)NCC(c2ccco2)N(C)C)cc1 (configuration not stated) the results were ASAP1 inh -5, V-ATPase pH -5, Exocytosis inh -1, ARFGAP1 inhibitor -2 and NRP1-CendR mod 27*.
For CCC(=O)N1CCc2cc(Br)cc(S(=O)(=O)NCC3CCCO3)c21 (configuration not stated) the results were ASAP1 inh 17, V-ATPase pH 14*, Exocytosis inh -1, ARFGAP1 inhibitor -6 and NRP1-CendR mod -2.
Cc1[nH]c2ccccc2c1/C=N/Nc1nc2ccccc2[nH]1 was read as ASAP1 inh -4, V-ATPase pH 1, Exocytosis inh 72*, ARFGAP1 inhibitor 9 and NRP1-CendR mod 8.
CC1(C)c2ccccc2C(=O)c2ccccc21 was read as ASAP1 inh -4, V-ATPase pH 0, Exocytosis inh 15, ARFGAP1 inhibitor 8 and NRP1-CendR mod 34*.
